Test results reported in ChEMBL document CHEMBL1177875, “Antitumor activity of (-)-alpha-bisabolol-based thiosemicarbazones against human tumor cell lines” (2010).

Experiments:
Type in all cases: functional
UACC-62 = assay: Cytotoxicity against human UACC62 cells by sulforhodamine B assay
How it was run: (§1)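 Growth of the human tumor cell line was read colorimetrically with sulforhodamine B, following the NCI standard protocol, with doxorubicin as positive control. Compounds were tested at four concentrations in 10-fold dilutions (0.25 to 250). Dose-response curves gave GI50 (the concentration for 50% growth inhibition), TGI (total growth inhibition) and LC50 (50% cell death).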

MCF7 = assay: Cytotoxicity against human MCF7 cells by sulforhodamine B assay; settings: for CC50: read-out: LC50 (the source's name); how it was run: as §1
[1] = Cytotoxicity against human NCI/ADR cells by sulforhodamine B assay; settings: NCI/ADR-RES; for CC50: read-out: LC50 (the source's name); how it was run: as §1
NCI-H460 = assay: Cytotoxicity against human NCI-H460 cells by sulforhodamine B assay; settings: for CC50: read-out: LC50 (the source's name); how it was run: as §1
[2] = Cytotoxicity against human PCO3 cells by sulforhodamine B assay; settings: for CC50: read-out: LC50 (the source's name); how it was run: as §1
OVCAR-3 = assay: Cytotoxicity against human OVCAR-3 cells by sulforhodamine B assay; settings: for CC50: read-out: LC50 (the source's name); how it was run: as §1
HT-29 = assay: Cytotoxicity against human HT-29 cells by sulforhodamine B assay; settings: for CC50: read-out: LC50 (the source's name); how it was run: as §1
K562 = assay: Cytotoxicity against human K562 cells by sulforhodamine B assay; settings: for CC50: read-out: LC50 (the source's name); how it was run: as §1

Row | Structure (SMILES) | GI50 (UACC-62) | LC50 (50% cell kill) (UACC-62) | TGI (UACC-62) | GI50 (MCF7) | TGI (MCF7) | CC50 (MCF7) | GI50 [1] | TGI [1] | CC50 [1] | GI50 (NCI-H460) | TGI (NCI-H460) | CC50 (NCI-H460) | GI50 [2] | TGI [2] | CC50 [2] | GI50 (OVCAR-3) | TGI (OVCAR-3) | CC50 (OVCAR-3) | GI50 (HT-29) | TGI (HT-29) | also measured
1 | CC1=CC[C@@H]([C@@](C)(O)CCCC(C)(C)NC(=S)N/N=C\c2ccc(Cl)cc2)CC1 | 7.35 µM | 40.6 µM | 13.8 µM | 6.89 µM | 15.8 µM | 44.3 µM | 7.58 µM | 36.4 µM | > 100 µM | 8.72 µM | > 100 µM | > 100 µM | 7.58 µM | 22.7 µM | 48.5 µM | 6.66 µM | 12.8 µM | 40.6 µM | 7.35 µM | 22.6 µM | CC50 (HT-29): 47.3 µM; GI50 (K562): 0.04 µM; TGI (K562): 0.73 µM; CC50 (K562): 10.3 µM
2 | CC1=CC[C@@H]([C@@](C)(O)CCCC(C)(C)NC(=S)N/N=C\c2ccccc2Cl)CC1 | 53.3 µM | > 100 µM | > 100 µM | 31.2 µM | > 100 µM | > 100 µM | > 100 µM | > 100 µM | > 100 µM | 24.6 µM | > 100 µM | > 100 µM | 18.8 µM | > 100 µM | > 100 µM | 42 µM | > 100 µM | > 100 µM | 23.7 µM | > 100 µM | CC50 (HT-29): > 100 µM; GI50 (K562): 0.15 µM; TGI (K562): 4.11 µM; CC50 (K562): 8.5 µM
